In ChEMBL document CHEMBL5705906 (Nat Commun, 2017):
The source made the active and inactive calls. No cut-off for these calls is given here.

Key:
[1] = system: PC-9; conditions: Homo sapiens, dose 75.0 mg/kg, route po, time 15.0 day
[2] = system: PC-9; conditions: Homo sapiens, dose 75.0 mg/kg, route po, time 15.0 day; remark: listed apart in the source
[3] = system: BaF3; conditions: Mus musculus, dose 10-1000 nM, time 6.0 hrs
[4] = system: Epidermal growth factor receptor (Homo sapiens), P00533 [UNDEFINED MUTATION]; conditions: PC-9, dose 10-1000 nM
[5] = system: BaF3; experiment: Inhibition of EGFR-C797S/T790M/del19 mutant in mouse BaF3 cells assessed as reduction in ERK phosphorylation incubated for 6 hrs by Western blotting analysis; format: cell-based
[6] = system: Epidermal growth factor receptor (Homo sapiens), P00533 [UNDEFINED MUTATION]; conditions: MGH121, dose 10-1000 nM
[7] = system: Epidermal growth factor receptor (Homo sapiens), P00533 [UNDEFINED MUTATION]; conditions: PC-9, dose 500.0 nM, time 48.0 hrs
[8] = system: Ba/F3 EGFR-Del19/T790M/C797S; experiment: Cytotoxicity against mouse Ba/F3 EGFR-Del19/T790M/C797S cells assessed as growth inhibition at 100 nM incubated for 72 hrs in presence of panitumumab by CellTiter-Glo assay; format: functional, cell-based
[9] = system: BaF3; experiment: Inhibition of EGFR-T790M/del19 mutant in mouse BaF3 cells assessed as inhibition of S6 phosphorylation at 10 to 1000 nM incubated for 6 hrs by Western blotting analysis; format: cell-based; conditions: dose 10-1000 nM
Summary of the method: (§1)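 Ba/F3 cells carrying the stated EGFR mutant were made IL-3-independent after 1 week of 7 µM blasticidin selection. They were grown in low-glucose DMEM with 10% FBS and exposed to inhibitor for 6 h. Cells were washed in cold PBS, lysed in SDS buffer (100 mM Tris, 1% SDS, 10% glycerol) and boiled 5 min. Protein was measured by BCA, run on SDS-PAGE, transferred to PVDF, blocked in 5% BSA or milk/TBS-T, and immunoblotted.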

[10] = system: Epidermal growth factor receptor (Homo sapiens), P00533 [UNDEFINED MUTATION]; conditions: PC-9, dose 10-1000 nM; remark: listed apart in the source
[11] = system: MGH121; experiment: Anti-tumor activity against human MGH121 cells expressing EGFR-C797S/T790M/del19 mutant xenografted in SCID-beige mouse assessed as tumor shrinkage at 75 mg/kg, po administered for 40 days and measured twice weekly in presence of cetuximab; format: functional, organism-based; conditions: time 40.0 day
Summary of the method: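 MGH121-res2 cells (EGFR-C797S/T790M/del19) implanted s.c. in SCID-beige mice. Randomized at mean tumour ~200 mm³. […] Tumour volume 0.5×length×width² and body weight measured twice weekly. N = 6, mean ± s.d. Mann-Whitney U test on day 42.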

[12] = system: Epidermal growth factor receptor (Homo sapiens), P00533 [UNDEFINED MUTATION]; conditions: PC-9, dose 500.0 nM, time 48.0 hrs; remark: listed apart in the source
[13] = system: BaF3; conditions: Mus musculus, dose 30-1000 nM, time 6.0 hrs
[14] = system: BaF3; conditions: Mus musculus, dose 10-1000 nM
[15] = system: PC-9; conditions: Homo sapiens, dose 75.0 mg/kg, route po, time 60.0 day
[16] = system: Epidermal growth factor receptor (Homo sapiens), P00533 [UNDEFINED MUTATION]; conditions: PC-9, dose 10-1000 nM; remark: listed apart in the source
[17] = system: PC-9; experiment: Anti-tumor activity against human PC-9 cells expressing EGFR-C797S/T790M/del19 mutant xenografted in Balb-c nu/nu mouse assessed as prolonged survival at 75 mg/kg, po administered for 60 days and measured twice weekly in presence of panitumumab; format: functional, organism-based; conditions: time 60.0 day
Summary of the method: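 PC9 EGFR-C797S/T790M/del19 xenografts in Balb-c nu/nu mice, randomized at ~200 mm³. […] Tumour volume 0.5×length×width² measured twice weekly. Survival by Kaplan-Meier. N = 6. Mann-Whitney U test at days 16 and 23.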

[18] = system: PC-9; experiment: Anti-tumor activity against human PC-9 cells expressing EGFR-C797S/T790M/del19 mutant xenografted in Balb-c nu/nu mouse assessed as decreased tumor growth at 75 mg/kg, po administered for 60 days and measured twice weekly in presence of cetuximab; format: functional, organism-based; conditions: time 60.0 day
Summary of the method: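 PC9 EGFR-C797S/T790M/del19 xenografts in Balb-c nu/nu mice, randomized at ~200 mm³. […] Tumour volume 0.5×length×width² and body weight measured twice weekly. Survival shown by Kaplan-Meier curve. N = 6. Mann-Whitney U test on tumour volume at day 23.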

[19] = system: PC-9; conditions: Homo sapiens, dose 75.0 mg/kg, route po, time 60.0 day; remark: listed apart in the source
[20] = system: PC-9; format: functional, organism-based; conditions: Homo sapiens, dose 75.0 mg/kg, route po, time 15.0 day
[21] = system: PC-9; experiment: Inhibition of EGFR T790M/del19 mutant in human PC-9 cells assessed as reduction in ERK phosphorylation at 10 to 1000 nM by Western blotting analysis; format: cell-based; conditions: dose 10-1000 nM
[22] = system: PC-9; conditions: Homo sapiens, dose 75.0 mg/kg, route po, time 60.0 day; remark: listed apart in the source
[23] = Toxicity against Balb-c nu/nu mouse xenografted with human PC-9 cells expressing EGFR-C797S/T790M/del19 mutant assessed as change in body weight at 75 mg/kg, po administered for 60 days and measured twice weekly in presence of cetuximab; format: organism-based; conditions: in vivo, 1440 h, time 60 day
Summary of the method: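 Balb-c nu/nu mice carried subcutaneous PC9 triple-mutant xenografts (6×10^6 cells in 1:2 Matrigel) and were randomized at ~200 mm³. […] Body weight was measured twice weekly, N=6 per arm.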

[24] = system: BaF3; experiment: Inhibition of EGFR-C797S/T790M/L858R mutant expressed in mouse BaF3 cells assessed as inhibition of ERK phosphorylation at 10 to 1000 nM incubated for 6 hrs by Western blotting analysis; format: cell-based; conditions: dose 10-1000 nM
Summary of the method: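 Ba/F3 cells expressing EGFR-L858R-series mutants treated with inhibitors for 6 h. SDS lysates quantified by BCA, run on SDS-PAGE and blotted to PVDF. Probed for phospho-EGFR (Tyr1068), total EGFR and downstream phospho-proteins.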

[25] = system: BaF3; experiment: Inhibition of EGFR-del19 mutant in mouse BaF3 cells assessed as inhibition of ERK phosphorylation at 10 to 1000 nM incubated for 6 hrs by Western blotting analysis; format: cell-based; conditions: dose 10-1000 nM
Summary of the method: as §1

[26] = system: PC-9; experiment: Inhibition of EGFR T790M/del19 mutant in human PC-9 cells assessed as reduction in S6 phosphorylation at 10 to 1000 nM by Western blotting analysis; format: cell-based; conditions: dose 10-1000 nM
[27] = system: BaF3; format: cell-based; conditions: Mus musculus, dose 10-1000 nM, time 6.0 hrs
[28] = system: Epidermal growth factor receptor (Homo sapiens), P00533 [UNDEFINED MUTATION]; conditions: PC-9, dose 10-1000 nM; remark: listed apart in the source
[29] = system: BaF3; experiment: Inhibition of EGFR-del19 mutant in mouse BaF3 cells assessed as inhibition of S6 phosphorylation at 10 to 1000 nM incubated for 6 hrs by Western blotting analysis; format: cell-based; conditions: dose 10-1000 nM
Summary of the method: as §1

Epidermal growth factor receptor (Homo sapiens), P00533 [UNDEFINED MUTATION], sequence (P00533 whole entry, looked up, stated change not applied): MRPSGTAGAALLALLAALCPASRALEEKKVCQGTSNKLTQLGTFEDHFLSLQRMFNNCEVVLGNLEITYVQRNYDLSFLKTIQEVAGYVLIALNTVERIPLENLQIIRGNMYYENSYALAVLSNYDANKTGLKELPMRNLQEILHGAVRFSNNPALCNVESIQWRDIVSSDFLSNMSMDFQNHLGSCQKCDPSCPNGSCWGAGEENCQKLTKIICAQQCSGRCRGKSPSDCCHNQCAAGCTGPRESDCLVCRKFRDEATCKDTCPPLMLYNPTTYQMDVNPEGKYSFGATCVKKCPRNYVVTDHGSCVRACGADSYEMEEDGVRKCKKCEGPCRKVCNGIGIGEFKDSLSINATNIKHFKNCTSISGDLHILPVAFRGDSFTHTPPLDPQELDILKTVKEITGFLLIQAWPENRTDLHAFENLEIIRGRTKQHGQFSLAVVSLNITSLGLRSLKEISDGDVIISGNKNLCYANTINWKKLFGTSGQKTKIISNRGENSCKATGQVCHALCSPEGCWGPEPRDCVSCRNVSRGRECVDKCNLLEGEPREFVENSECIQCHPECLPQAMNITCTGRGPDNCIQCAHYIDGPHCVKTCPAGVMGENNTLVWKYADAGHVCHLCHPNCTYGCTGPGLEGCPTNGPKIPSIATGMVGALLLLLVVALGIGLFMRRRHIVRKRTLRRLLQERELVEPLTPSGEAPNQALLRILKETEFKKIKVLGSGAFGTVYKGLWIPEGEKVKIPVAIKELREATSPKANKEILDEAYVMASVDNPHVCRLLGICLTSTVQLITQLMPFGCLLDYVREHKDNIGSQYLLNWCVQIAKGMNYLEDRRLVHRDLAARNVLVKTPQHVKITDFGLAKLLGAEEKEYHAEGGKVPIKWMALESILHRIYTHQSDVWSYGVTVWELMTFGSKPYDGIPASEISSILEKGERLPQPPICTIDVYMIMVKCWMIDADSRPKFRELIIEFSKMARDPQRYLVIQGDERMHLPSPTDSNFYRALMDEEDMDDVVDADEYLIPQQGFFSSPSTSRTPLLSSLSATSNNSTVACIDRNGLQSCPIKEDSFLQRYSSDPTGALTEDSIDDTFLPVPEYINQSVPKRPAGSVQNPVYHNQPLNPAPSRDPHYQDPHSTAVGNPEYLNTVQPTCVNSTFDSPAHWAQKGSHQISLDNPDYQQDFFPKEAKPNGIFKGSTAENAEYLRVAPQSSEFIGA

For `COc1cc(N2CCC(N3CCN(C)CC3)CC2)ccc1Nc1ncc(Cl)c(Nc2ccccc2P(C)(C)=O)n1` [BRIGATINIB], which inhibition [1] is on record?
Its inhibition is “Active”.

What about the inhibition [2] of the same compound?
The inhibition was “Active”.

What about the inhibition [3] of the same compound?
Its inhibition is “Active”.

What about the inhibition [4] of the same compound?
Its inhibition is “Active”.

What about the inhibition [5] of the same compound?
Its inhibition is “Dose-Dependent Effect”.

And the inhibition [6]?
The inhibition was “Active”.

What about the inhibition [7] of the same compound?
Its inhibition is “Active”.

What about the “growth inhibition (GI)” value [8] of the same compound?
The value was “Active”.

And the inhibition [9]?
The inhibition was “Active”.

What about the inhibition [10] of the same compound?
Its inhibition is “Active”.

And the Activity [11]?
The Activity was “Active”.

And the inhibition [12]?
Its inhibition is “Active”.

And the inhibition [13]?
Its inhibition is “Active”.

What about the inhibition [14] of the same compound?
The inhibition was “Dose-Dependent Effect”.

What about the inhibition [15] of the same compound?
Its inhibition is “Active”.

What about the inhibition [16] of the same compound?
The inhibition was “Active”.

What about the Activity [17] of the same compound?
The Activity was “Active”.

What about the Activity [18] of the same compound?
The Activity was “Active”.

And the inhibition [19]?
The inhibition was “Active”.

And the Activity [20]?
The Activity was “Active”.

And the inhibition [21]?
The inhibition was “Active”.

And the inhibition [22]?
Its inhibition is “Active”.

And the Activity [23]?
Its Activity is “Non-Toxic”.

And the inhibition [24]?
The inhibition was “Active”.

What about the inhibition [25] of the same compound?
The inhibition was “Active”.

And the inhibition [26]?
The inhibition was “Active”.

What about the inhibition [27] of the same compound?
Its inhibition is “Active”.

And the inhibition [28]?
The inhibition was “Active”.

What about the inhibition [29] of the same compound?
The inhibition was “Active”.
